Assay results from different studies.
Protocols differ between the studies behind these lines.
Mode: inhibitor
HDAC6: Protein deacetylase HDAC6 (HDAC6, Homo sapiens, UniProt Q9UBN7)
CDK7 with cyclin H: Cyclin-dependent kinase 7, with cyclin H (CDK7, Homo sapiens, UniProt P50613)
ACSL4: Long-chain-fatty-acid--CoA ligase 4 (ACSL4, Homo sapiens, UniProt O60488)
CES1: Liver carboxylesterase 1 (CES1, Homo sapiens, UniProt P23141)

COc1ccc(N(Cc2nc(-c3ccc(F)cc3)cs2)C(=O)CCCCCC(=O)NO)cc1 — IC50 (HDAC6; enzyme activity): 0.0035 µM
O=C(/C=C/c1ccc(O)c(O)c1)O[C@H]1[C@H](O)[C@@H](O)[C@H](OCCc2ccc(O)c(O)c2)O[C@@H]1CO — IC50 (3-hydroxy-3-methylglutaryl-coenzyme A reductase (HMGCR, Homo sapiens, UniProt P04035); enzyme activity; absorbance): 73.5 µM
CNS(=O)(=O)c1ccc(Nc2ncc(C(F)(F)F)c(N3CCC[C@](C)(O)C3)n2)c(C)c1 — IC50 (CDK7 with cyclin H; enzyme activity; radiometric): 1.61 µM
CN(CCOc1ccc(CC2SC(=O)NC2=O)cc1)c1ccccn1 (stereo not shown) — IC50 (ACSL4; enzyme activity): 1.1 µM
CCC(CC)COC(=O)[C@H](C)N[P@](=O)(OC[C@H]1O[C@@](C#N)(c2ccc3c(N)ncnn23)[C@H](O)[C@@H]1O)Oc1ccccc1 — IC50 (CES1; enzyme activity; absorbance): 36.2 µM
CN(CCOc1ccccc1)c1ccccn1 — IC50 (ACSL4; enzyme activity): > 50 µM
CNS(=O)(=O)c1ccc(Nc2ncc(C(F)(F)F)c([C@H]3CC[C@](C)(O)CC3)n2)c(C)c1 — IC50 (CDK7 with cyclin H; enzyme activity; radiometric): 2.13 µM
COc1ccc(N(Cc2csc(-c3ccc(Br)cc3)n2)C(=O)CCCCCC(=O)NO)cc1 — IC50 (HDAC6; enzyme activity): 0.0032 µM
Cc1cc(S(=O)(=O)NCCO[C@H]2CC[C@H](CN3CCC(c4ccn5c(N6CCC(=O)NC6=O)cnc5c4)CC3)CC2)ccc1Nc1ncc2cc(Cl)c(=O)n(C3CCCC3)c2n1 — IC50 (CDK7 with cyclin H; enzyme activity; radiometric): 3.8 µM
COc1ccc(Nc2ncnc3c2ncn3Cc2ccc(C(=O)NO)cc2)cc1 — IC50 (HDAC6; enzyme activity; fluorescence): < 0.002 µM
CNS(=O)(=O)c1ccc(Nc2ncc3cc(Cl)c(=O)n(C4CCCC4)c3n2)c(C)c1 — IC50 (CDK7 with cyclin H; enzyme activity; radiometric): 1.6 µM
CCc1ccc(CCOc2ccc(CC3SC(=O)NC3=O)cc2)nc1 (stereo not shown) — IC50 (ACSL4; enzyme activity): 6.4 µM
CN(C)C(=O)c1cc2cnc(Nc3ccc(-c4cccc5c(=O)cc(N6CCOCC6)oc45)cc3)nc2n1C1CCCC1 — IC50 (CDK7 with cyclin H; enzyme activity): > 10 µM
N=C(N)NCCCC(=O)O — IC50 (Alkaline phosphatase, tissue-nonspecific isozyme (Rattus norvegicus, UniProt P08289); enzyme activity in cells; absorbance): 15200 µM
O=C(COc1ccc(C2CCC(=O)NC2=O)cc1)NCCCCCCN1CCc2c(c3ccccc3n2Cc2ccc(C(=O)NO)cc2)C1 (stereo not shown) — IC50 (HDAC6; enzyme activity; fluorescence): 0.025 µM
COC(=O)/C=C/c1ccc(OCCN(C)C(=O)c2ccccc2)cc1 — IC50 (Long-chain-fatty-acid--CoA ligase 4 (ACSL4, Homo sapiens, UniProt O60488, Q302M); enzyme activity): 7.1 µM
COC(=O)c1cc(OC)c2c(c1-c1c(C(=O)OC)cc(OC)c3c1OCO3)OCO2 — IC50 (CES1; enzyme activity): 11.4 µM
COC(=O)CCCc1ccc(OCCN(C)c2ccccc2)cc1 — IC50 (ACSL4; enzyme activity): > 50 µM
CN(CCCCCCNC(=O)COc1ccc(C2CCC(=O)NC2=O)cc1)Cc1cn(Cc2ccc(C(=O)NO)cc2)c2ccccc12 (stereo not shown) — IC50 (HDAC6; enzyme activity; fluorescence): 0.031 µM
Cc1c(C)c2c(c(C)c1O)CCC(C)(COc1ccc(CC3SC(=O)NC3=O)cc1)O2 (stereo not shown) — IC50 (ACSL4; enzyme activity): 26.3 µM
CCc1oc2ccccc2c1C(=O)c1cc(Br)c(O)c(Br)c1 — IC50 (Solute carrier organic anion transporter family member 2B1 (SLCO2B1, Homo sapiens, UniProt O94956); transporter uptake; radiometric): 0.209 µM
O=C(NO)c1ccc(Cn2cnc3c(Nc4ccc(Br)cc4F)ncnc32)cc1 — IC50 (HDAC6; enzyme activity; fluorescence): 0.00913 µM
N=C(N)c1ccc(OCCCCCOc2ccc(C(=N)N)cc2)cc1 — IC50 (Prothrombin (F2, Homo sapiens, UniProt P00734); enzyme activity; absorbance): > 100 µM
COC(=O)/C=C/c1ccc(OCCN(C)c2ccccc2)cc1 — IC50 (ACSL4; enzyme activity): 1.5 µM
CN(CCCCCCNC(=O)CNc1cccc2c1C(=O)N(C1CCC(=O)NC1=O)C2=O)Cc1cn(Cc2ccc(C(=O)NO)cc2)c2ccccc12 (stereo not shown) — IC50 (HDAC6; enzyme activity; fluorescence): 0.026 µM
